# Source: ChEMBL document CHEMBL1129302, “Quinazoline antifolate thymidylate synthase inhibitors: gamma-linked L-D, D-D, and D-L dipeptide analogues of 2-desamino-2-methyl-N10-propargyl-5,8-dideazafolic acid (ICI 198583)” (J Med Chem, 1996)
# Values joined by “and” are separate entries in the source; they are usually repeats but may differ in a detail not shown here. Equal entries are not always repeated.
# Assays:
# L1210 (RD1694) [1] = experiment: Inhibitory activity against L1210:RD1694 cell growth.; format: functional, cell-based, Mus musculus
# Thymidylate synthase [2] = target: T1, Thymidylate synthase (Mus musculus, UniProt P07607); experiment: Inhibition of Thymidylate synthase activity in L1210 cells; format: cell-based
# T1 sequence (P07607 whole entry): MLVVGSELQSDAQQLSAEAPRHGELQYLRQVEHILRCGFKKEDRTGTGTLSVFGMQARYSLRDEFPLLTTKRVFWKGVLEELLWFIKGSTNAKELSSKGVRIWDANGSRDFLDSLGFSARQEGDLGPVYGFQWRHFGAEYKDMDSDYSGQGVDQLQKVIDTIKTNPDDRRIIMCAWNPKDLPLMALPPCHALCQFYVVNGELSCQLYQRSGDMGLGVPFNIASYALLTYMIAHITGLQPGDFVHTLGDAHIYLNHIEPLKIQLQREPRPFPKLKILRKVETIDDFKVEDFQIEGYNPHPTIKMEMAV
# In short: (§1)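 TS was partially purified from L1210 mouse leukemia cells that overproduce the enzyme through TS gene amplification. Inhibition was assayed with (±)-5,10-methylenetetrahydrofolic acid as cofactor at 200 µM.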
# L1210 [3] = experiment: Inhibition of L1210 cell growth; format: functional, cell-based, Mus musculus
# L1210 (1565) [4] = experiment: Inhibitory activity against L1210:1565 cell growth.; format: functional, cell-based, Mus musculus
# WIL2 = experiment: Inhibitory activity against human W1L2 cell growth; format: functional, cell-based
# Mus musculus = organism: Mus musculus; experiment: Plasma concentration in mice.; format: ADME, organism-based; conditions: in vivo, read-out: Plasma concentration
# L1210 (RD1694) [5] = experiment: Inhibitory activity against L1210:RD1694 cell growth; format: functional, cell-based, Mus musculus
# L1210 [6] = experiment: Inhibitory activity against L1210 cell growth.; format: functional, cell-based, Mus musculus
# Thymidylate synthase [7] = target: T1, Thymidylate synthase; experiment: Binding affinity against L1210 Thymidylate synthase.; in short: as §1
# L1210 (1565) [8] = experiment: Inhibitory activity against L1210:1565 cell growth; format: functional, cell-based; conditions: Mus musculus
SMILES,IC50 (Thymidylate synthase [2]) [nM],"IC50 (L1210 [3]; Mus musculus, L1210) [nM]","IC50 (L1210 (1565) [4]; Mus musculus, L1210 (1565)) [µM]","IC50 (WIL2; Homo sapiens, WIL2) [nM]",further results
C#CCN(Cc1ccc2nc(C)nc(O)c2c1)c1ccc(C(=O)N[C@@H](CCC(=O)N[C@@H](C)C(=O)O)C(=O)O)cc1,13,620,,,"IC50 (L1210 (RD1694) [1]; Mus musculus, L1210 (RD1694)): 2100 nM; IC50 (L1210 (RD1694) [1]; l1210 (rd1694)): 1600 nM; IC50 (L1210 [3]; l1210): 790 nM"
Cc1nc(O)c2cc(CN(C)c3ccc(C(=O)N[C@@H](CCC(=O)N[C@H](CCC(=O)O)C(=O)O)C(=O)O)c(F)c3)c(C)cc2n1,2,260,,,
C#CCN(Cc1ccc2nc(C)nc(O)c2c1)c1ccc(C(=O)N[C@@H](CCC(=O)N[C@@H](CCC(=O)O)C(=O)O)C(=O)O)cc1 [listing 1 of 2 here],,,,,IC50 (WIL2; wil2): 2400 nM; IC50 (L1210 [3]; l1210): 3400 nM
C#CCN(Cc1cc2c(O)nc(C)nc2cc1C)c1ccc(C(=O)N[C@@H](CCC(=O)N[C@H](CCC(=O)O)C(=O)O)C(=O)O)c(F)c1,0.4,200,6.8,170,Ki (Thymidylate synthase [7]): 0.19 nM; concentration (Mus musculus): 32 µM; IC50 (L1210 (1565) [4]; l1210 (1565)): 8.7 µM; IC50 (WIL2; wil2): 93 nM
Cc1nc(O)c2cc(CN(C)c3ccc(C(=O)N[C@@H](CCC(=O)N[C@H](CCC(=O)O)C(=O)O)C(=O)O)c(F)c3)ccc2n1,8.8,650,21,900,
C#CCN(Cc1cc2c(O)nc(C)nc2cc1C)c1ccc(C(=O)N[C@@H](CCC(=O)N[C@H](CCCC(=O)O)C(=O)O)C(=O)O)c(F)c1,0.56,130,12,300,Ki (Thymidylate synthase [7]): 0.12 nM; IC50 (L1210 (1565) [4]; l1210 (1565)): 8.1 µM; IC50 (WIL2; wil2): 190 nM
C#CCN(Cc1ccc2nc(C)nc(O)c2c1)c1ccc(C(=O)N[C@@H](CCC(=O)N[C@@H](Cc2ccccc2)C(=O)O)C(=O)O)cc1,18,4400,,,"IC50 (L1210 (RD1694) [5]; Mus musculus, L1210 (RD1694)): 8900 nM"
C#CCN(Cc1ccc2nc(C)nc(O)c2c1)c1ccc(C(=O)N[C@@H](CCC(=O)NC(Cc2ccccc2)C(=O)O)C(=O)O)cc1 (stereo partly specified),30,2100,> 10,,
C#CCN(Cc1ccc2nc(C)nc(O)c2c1)c1ccc(C(=O)N[C@@H](CCC(=O)N[C@@H](CCC(=O)O)C(=O)O)C(=O)O)cc1 [listing 2 of 2 here],,,,,IC50 (L1210 (1565) [4]; l1210 (1565)): 5 µM; IC50 (WIL2; wil2): 90 nM and 74 nM; IC50 (L1210 (RD1694) [5]; l1210 (rd1694)): 2900 nM; IC50 (L1210 [3]; l1210): 160 nM
Cc1nc(O)c2cc(CN(C)c3ccc(C(=O)N[C@@H](CCC(=O)N[C@H](CCC(=O)O)C(=O)O)C(=O)O)cc3)c(C)cc2n1,4.6,580,,280,IC50 (L1210 (1565) [8]): 19 µM

# Continued, in another order:
IC50 (Thymidylate synthase [2]) [nM],"IC50 (L1210 [3]; Mus musculus, L1210) [nM]","IC50 (L1210 (1565) [4]; Mus musculus, L1210 (1565)) [µM]",SMILES,"IC50 (WIL2; Homo sapiens, WIL2) [nM]",further results
,1300,100,C#CCN(Cc1ccc2nc(C)nc(O)c2c1)c1ccc(C(=O)N[C@H](CCC(=O)N[C@H](CCC(=O)O)C(=O)O)C(=O)O)cc1,1400,
,,27,C#CCN(Cc1ccc2nc(C)nc(O)c2c1)c1ccc(C(=O)N[C@@H](CCC(=O)N[C@H](CCCC(=O)O)C(=O)O)C(=O)O)cc1,220,"concentration (Mus musculus): 31 µM; IC50 (L1210 (RD1694) [5]; Mus musculus, L1210 (RD1694)): 440 nM; IC50 (L1210 [6]; Mus musculus, L1210): 80 nM; IC50 (L1210 [6]; l1210): 110 nM; IC50 (L1210 (RD1694) [1]; Mus musculus, L1210 (RD1694)): 420 nM"
,300,,C#CCN(Cc1ccc2nc(C)nc(O)c2c1)c1ccc(C(=O)N[C@@H](CCC(=O)N[C@@H](CCCC(=O)O)C(=O)O)C(=O)O)cc1,,"IC50 (L1210 (RD1694) [5]; Mus musculus, L1210 (RD1694)): 2900 nM"
,,15,C#CCN(Cc1ccc2nc(C)nc(O)c2c1)c1ccc(C(=O)N[C@@H](CCC(=O)N[C@H](CCC(=O)O)C(=O)O)C(=O)O)cc1,150,"concentration (Mus musculus): 34 µM; IC50 (L1210 (RD1694) [5]; Mus musculus, L1210 (RD1694)): 680 nM"
12,430,,C#CCN(Cc1ccc2nc(C)nc(O)c2c1)c1ccc(C(=O)N[C@@H](CCC(=O)N[C@H](C)C(=O)O)C(=O)O)cc1,150,"IC50 (L1210 (1565) [8]): 16 µM; IC50 (L1210 (RD1694) [5]; Mus musculus, L1210 (RD1694)): 880 nM"
34,3200,,Cc1nc(O)c2cc(CN(C)c3ccc(C(=O)N[C@@H](CCC(=O)N[C@H](CCC(=O)O)C(=O)O)C(=O)O)cc3)ccc2n1,,concentration (Mus musculus): 17 µM
1.9,210,7.8,C#CCN(Cc1cc2c(O)nc(C)nc2cc1C)c1ccc(C(=O)N[C@@H](CCC(=O)N[C@H](CCC(=O)O)C(=O)O)C(=O)O)cc1,230,
1.9,210,7.8,C#CCN(Cc1ccc2nc(C)nc(O)c2c1)c1ccc(C(=O)N[C@@H](CCC(=O)N[C@H](CCC(=O)O)C(=O)O)C(=O)O)c(F)c1,220,
17,3600,,CCN(Cc1ccc2nc(C)nc(O)c2c1)c1ccc(C(=O)N[C@@H](CCC(=O)N[C@H](CCC(=O)O)C(=O)O)C(=O)O)cc1,,
